According to ChEMBL document CHEMBL4665798, “Novel Human Urate Transporter 1 Inhibitors as Hypouricemic Drug Candidates with Favorable Druggability” (J Med Chem, 2020):

Tests used:
Mus musculus [1] = assay: Hypouricemic activity in Kunming mouse model of xanthine/potassium oxonate-induced acute hyperuricemia assessed as decrease in serum uric acid level at 2 mg/kg administered 3 hrs prior to xanthine/potassium oxonate and measured after 6 hrs relative to control; assay type: functional; design: scale not given: the % may be the effect or the level left; conditions: time 9 hrs
In short: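 Male Kunming mice, hyperuricemia induced by intragastric xanthine plus subcutaneous potassium oxonate (0.2 mL each). […] Groups: normal vehicle, untreated model, active control, test. Serum uric acid measured. Decrease ratio = (model SUA − compound SUA)/(model SUA − vehicle SUA).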

[2] = biological target: T1, Solute carrier family 22 member 12 (Homo sapiens, UniProt Q96S37); assay: Inhibition of human URAT1 expressed in HEK293T cells assessed as reduction in [14C]uric acid uptake preincubated for 15 mins followed by [14C]uric acid addition by liquid scintillation counting method; assay type: cell-based
T1 sequence (Q96S37 whole entry): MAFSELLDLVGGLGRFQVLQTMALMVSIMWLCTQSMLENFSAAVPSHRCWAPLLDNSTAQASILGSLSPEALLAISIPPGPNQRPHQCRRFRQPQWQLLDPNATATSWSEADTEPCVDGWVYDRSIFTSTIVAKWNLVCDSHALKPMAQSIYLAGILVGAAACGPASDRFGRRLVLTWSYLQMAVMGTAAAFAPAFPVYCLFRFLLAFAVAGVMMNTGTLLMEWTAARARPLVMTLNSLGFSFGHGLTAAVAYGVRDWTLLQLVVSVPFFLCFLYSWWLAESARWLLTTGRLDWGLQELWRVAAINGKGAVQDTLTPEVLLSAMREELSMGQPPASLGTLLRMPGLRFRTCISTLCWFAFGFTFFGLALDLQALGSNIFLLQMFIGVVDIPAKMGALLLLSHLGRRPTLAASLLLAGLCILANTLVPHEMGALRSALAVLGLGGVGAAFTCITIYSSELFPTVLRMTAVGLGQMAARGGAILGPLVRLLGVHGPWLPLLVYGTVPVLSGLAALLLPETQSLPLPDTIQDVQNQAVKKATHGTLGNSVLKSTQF

Mus musculus [3] = assay: Potency index, ratio of lesinurad to test compound for hypouricemic activity in Kunming mouse model of xanthine/potassium oxonate-induced acute hyperuricemia assessed as decrease in serum uric acid level at 2 mg/kg administered 3 hrs prior to xanthine/potassium oxonate and measured after 6 hrs; assay type: functional
[4] = Sub-acute toxicity in Kunming mouse assessed as hydropic degeneration of hepatocytes at 50 mg/kg, po administered as single dose every other day for 14 days by H and E staining based assay; assay type: organism-based; conditions: in vivo, 336 h, time 14 day
[5] = Acute toxicity in Kunming mouse assessed as death at 500 mg/kg, ig measured for 1 week; assay type: organism-based; conditions: in vivo, po, 168 h, time 1 weeks
[6] = Sub-acute toxicity in Kunming mouse assessed as appearance of ruffled fur at 50 mg/kg, po administered once every second day for 14 days; assay type: organism-based; conditions: in vivo, 336 h, time 14 day
[7] = Tmax in Sprague-Dawley rat at 20 mg/kg, po by LC-MS analysis; assay type: ADME, organism-based; conditions: in vivo
[8] = Sub-acute toxicity in female Kunming mouse assessed as increase in body weight at 50 mg/kg, po administered once every second day for 14 days; assay type: organism-based; conditions: in vivo, 336 h, time 14 day
[9] = Acute toxicity in female Kunming mouse assessed as change in body weight at 500 mg/kg, ig measured for 1 week; assay type: organism-based; conditions: in vivo, po, 168 h, time 1 weeks
[10] = Sub-acute toxicity in Kunming mouse assessed as ballooning degeneration of liver at 50 mg/kg, po administered as single dose every other day for 14 days by H and E staining based assay; assay type: organism-based; conditions: in vivo, 336 h, time 14 day
[11] = Acute toxicity in male Kunming mouse assessed as change in body weight at 500 mg/kg, ig measured for 1 week; assay type: organism-based; conditions: in vivo, po, 168 h, time 1 weeks
Rattus norvegicus = species: Rattus norvegicus; assay: Hypouricemic activity in rat model of xanthine/potassium oxonate-induced acute hyperuricemia assessed as decrease in serum uric acid level relative to control; assay type: functional; design: scale not given: the % may be the effect or the level left
[12] = Cmax in Sprague-Dawley rat at 20 mg/kg, po by LC-MS analysis; assay type: ADME, organism-based; design: route oral, dose 20 mg/kg; conditions: in vivo
[13] = Sub-acute toxicity in Kunming mouse assessed as clonic convulsion at 50 mg/kg, po administered once every second day for 14 days; assay type: organism-based; conditions: in vivo, 336 h, time 14 day
[14] = Half-life in Sprague-Dawley rat at 1 mg/kg, iv by LC-MS analysis; assay type: ADME, organism-based; conditions: in vivo
[15] = AUC (0 to infinity) in Sprague-Dawley rat at 1 mg/kg, iv by LC-MS analysis; assay type: ADME, organism-based; design: time infinity, route intravenous, dose 1 mg/kg; conditions: in vivo
[16] = Acute toxicity in Kunming mouse assessed as induction of abnormal behaviors by measuring anorexia at 500 mg/kg, ig; assay type: organism-based; conditions: in vivo, po
[17] = Sub-acute toxicity in Kunming mouse assessed as death at 50 mg/kg, po administered once every second day for 14 days; assay type: organism-based; conditions: in vivo, 336 h, time 14 day
[18] = MRT (0 to infinity) in Sprague-Dawley rat at 20 mg/kg, po by LC-MS analysis; assay type: ADME, organism-based; conditions: in vivo
[19] = MRT (0 to infinity) in Sprague-Dawley rat at 1 mg/kg, iv by LC-MS analysis; assay type: ADME, organism-based; conditions: in vivo
[20] = AUC (0 to t) in Sprague-Dawley rat at 20 mg/kg, po by LC-MS analysis; assay type: ADME, organism-based; design: dose 20 mg/kg; conditions: in vivo
[21] = AUC (0 to infinity) in Sprague-Dawley rat at 20 mg/kg, po by LC-MS analysis; assay type: ADME, organism-based; design: route oral, time infinity, dose 20 mg/kg; conditions: in vivo
[22] = Oral bioavailability in Sprague-Dawley rat at 20 mg/kg by LC-MS analysis; assay type: ADME, organism-based; conditions: in vivo
[23] = Half-life in Sprague-Dawley rat at 20 mg/kg, po by LC-MS analysis; assay type: ADME, organism-based; conditions: in vivo
[24] = Sub-acute toxicity in Kunming mouse assessed as hepatocellular condensation of liver at 50 mg/kg, po administered as single dose every other day for 14 days by H and E staining based assay; assay type: organism-based; conditions: in vivo, 336 h, time 14 day
[25] = Clearance in Sprague-Dawley rat at 1 mg/kg, iv by LC-MS analysis; assay type: ADME, organism-based; conditions: in vivo
[26] = Sub-acute toxicity in Kunming mouse assessed as congestion in hepatic central vein at 50 mg/kg, po administered as single dose every other day for 14 days by H and E staining based assay; assay type: organism-based; conditions: in vivo, 336 h, time 14 day
[27] = AUC (0 to t) in Sprague-Dawley rat at 1 mg/kg, iv by LC-MS analysis; assay type: ADME, organism-based; design: dose 1 mg/kg; conditions: in vivo
[28] = Acute toxicity in Kunming mouse assessed as induction of abnormal behaviors by measuring lethargy at 500 mg/kg, ig; assay type: organism-based; conditions: in vivo, po
[29] = Sub-acute toxicity in Kunming mouse assessed as lethargy at 50 mg/kg, po administered once every second day for 14 days; assay type: organism-based; conditions: in vivo, 336 h, time 14 day
[30] = Sub-acute toxicity in Kunming mouse assessed as anorexia at 50 mg/kg, po administered once every second day for 14 days; assay type: organism-based; conditions: in vivo, 336 h, time 14 day
[31] = Acute toxicity in Kunming mouse assessed as induction of abnormal behaviors by measuring clonic convulsion at 500 mg/kg, ig; assay type: organism-based; conditions: in vivo, po
[32] = Sub-acute toxicity in male Kunming mouse assessed as increase in body weight at 50 mg/kg, po administered once every second day for 14 days; assay type: organism-based; conditions: in vivo, 336 h, time 14 day

In the case of `CC(Sc1nc2cccnc2n1-c1ccc(C2CC2)c2ccccc12)C(=O)O` (stereo unspecified), the Activity (Mus musculus [1]) is reported as 42.06% and the IC50 [2] is reported as greater than 30 µM.

Molecule `CC(Sc1nc2ncccc2n1-c1ccc(C#N)c2ccccc12)C(=O)O` (stereo unspecified) has a Ratio (Mus musculus [3]) of 2.8 and an Activity (Mus musculus [1]) of 95.01%.

For `CC(Sc1nc2cnccc2n1-c1ccc(C2CC2)c2ccccc12)C(=O)O` (racemic), the Activity [4] was “Non-Toxic”, the Activity [5] was “Non-Toxic” and the Activity [6] was “Non-Toxic”. The Tmax [7] was 0.5 h, the Activity [8] was “Non-Toxic” and the Activity (Mus musculus [1]) was 89.62%. The Activity [9] was “Non-Toxic”, the Activity [10] was “Non-Toxic” and the Activity [11] was “Non-Toxic”. For the same molecule, the Activity (Rattus norvegicus) was 81.42%, the Cmax [12] was 21600 ng/mL and the Activity [13] was “Non-Toxic”. For the same molecule, the half-life [14] was 2.3 h, the AUC(0-inf) [15] was 3320 ng·h/mL and the Activity [16] was “Non-Toxic”. For the same molecule, the Activity [17] was “Non-Toxic”, the MRT inf [18] was 4.6 h and the MRT inf [19] was 2.86 h. The AUC(0-t) [20] was 58200 ng·h/mL, the AUC(0-inf) [21] was 65100 ng·h/mL and the bioavailability [22] was 93.6%. For the same molecule, the IC50 [2] was 6.14 µM, the half-life [23] was 3.1 h and the Activity [24] was “Non-Toxic”. The clearance [25] was 5.3 mL/min/kg, the Activity [26] was “Non-Toxic” and the AUC(0-t) [27] was 3110 ng·h/mL. For the same molecule, the Activity [28] was “Non-Toxic”, the Activity [29] was “Non-Toxic” and the Activity [30] was “Non-Toxic”. The Activity [31] was “Non-Toxic” and the Activity [32] was “Non-Toxic”.
